The values below come from ChEMBL document CHEMBL3102808, “Synthesis, in vitro antimalarial activity and cytotoxicity of novel 4-aminoquinolinyl-chalcone amides” (Bioorg Med Chem, 2014).

One series deals with Plasmodium falciparum. Put plainly: Antimalarial activity against Plasmodium falciparum W2 after 48 hrs by LDH colorimetric assay. In kind it is functional, organism-based. The settings on record: W2, 48 h. Summed up:
(§1)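 Parasite survival after drug exposure read by pLDH colorimetric enzyme assay; APAD co-factor, formazan absorbance at 620 nm. Samples prepared in parasite culture medium in 96-well plates. Survival per well relative to drug-free control wells. IC50 from fitted sigmoidal dose-response curves.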
For `Cc1ccc(C(=O)/C=C/c2ccc(C(=O)NC(C)CNc3ccnc4cc(Cl)ccc34)cc2)o1` (centres undefined), the IC50 (usually the midpoint of a concentration-inhibition curve) came to 0.11 µM.
For `Cc1ccc(C(=O)/C=C/c2ccc(C(=O)NCCCN(C)CCCNc3ccnc4cc(Cl)ccc34)cc2)o1`, half-maximal inhibition (IC50) was put at 0.22 µM.
`Cc1ccc(C(=O)/C=C/c2ccc(C(=O)NCCCNc3ccnc4cc(Cl)ccc34)cc2)o1`: the IC50 was 0.23 µM. This IC50 and that of the compound before are within 1.5-fold of each other.
As to `Cc1ccc(C(=O)/C=C/c2ccc(C(=O)N(C)CCCNc3ccnc4cc(Cl)ccc34)cc2)o1`, the IC50 was 0.46 µM. This IC50 is about 2-fold higher than that of the compound before.
In turn, `Cc1ccc(C(=O)/C=C/c2ccc(C(=O)O)cc2)o1` came in with an IC50 of 14.2 µM.
In the case of `Cc1ccc(C(=O)/C=C/c2ccc(C(=O)NCCCCNc3ccnc4cc(Cl)ccc34)cc2)o1`, the IC50 was found to be 0.1 µM.
On the same count and under the same terms, the value for `Cc1ccc(C(=O)/C=C/c2ccc(C(=O)NCCNc3ccnc4cc(Cl)ccc34)cc2)o1` was 1.78 µM; that for `Cc1ccc(C(=O)/C=C/c2ccc(C(=O)NCCCCCCNc3ccnc4cc(Cl)ccc34)cc2)o1` was 0.07 µM; that for `Cc1ccc(C(=O)/C=C/c2ccc(C(=O)NCCOCCOCCNc3ccnc4cc(Cl)ccc34)cc2)o1` was 0.27 µM.
On the same count and under the same terms, the value for `Cc1ccc(C(=O)/C=C/c2ccc(C(=O)N3CCN(c4ccnc5cc(Cl)ccc45)CC3)cc2)o1` was 1.26 µM.

Another series concerns Plasmodium falciparum. Put plainly: Ratio of chloroquine IC50 to compound IC50 for Plasmodium falciparum W2 after 48 hrs by LDH colorimetric assay. In kind it is functional.
Conditions: not given
As to `Cc1ccc(C(=O)/C=C/c2ccc(C(=O)NCCCCCCNc3ccnc4cc(Cl)ccc34)cc2)o1`, the “Ratio IC50” value is 2.

Test system in the next series: not listed separately
Put plainly: Cytotoxicity against human WI38 cells after 48 hrs by SRB assay. It is filed as cell-based. The settings on record: WI-38, 48 h. Summed up: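 WI-38 normal human fetal lung fibroblasts, passages 21–50, seeded at 10 000 cells/well and incubated 24 h. Compounds dissolved in DMSO, diluted in medium to five concentrations, then exposed 48 h. Untreated cells as control, medium-only blank, parthenolide as standard. Cells TCA-fixed and stained with sulforhodamine B (NCI protocol). IC50 by non-linear regression.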
In general terms: Sulforhodamine B stains cellular protein and so reports cell mass.
`C=C1C(=O)O[C@@H]2C3O[C@]3(C)CC/C=C(\C)CC[C@@H]12` (some centres undefined) gave an IC50 of 16.4 µM. In other words, the double-digit micromolar range.
Turning to `Cc1ccc(C(=O)/C=C/c2ccc(C(=O)NC(C)CNc3ccnc4cc(Cl)ccc34)cc2)o1` (centres undefined), the IC50 was found to be 10 µM.
`Cc1ccc(C(=O)/C=C/c2ccc(C(=O)NCCCN(C)CCCNc3ccnc4cc(Cl)ccc34)cc2)o1`: it took 5.3 µM to reach half-maximal inhibition (IC50).
As to `Cc1ccc(C(=O)/C=C/c2ccc(C(=O)NCCCNc3ccnc4cc(Cl)ccc34)cc2)o1`, it took 74.5 µM to reach half-maximal inhibition (IC50).
For `Cc1ccc(C(=O)/C=C/c2ccc(C(=O)N(C)CCCNc3ccnc4cc(Cl)ccc34)cc2)o1`, the midpoint of inhibition, the IC50, lay at 18.6 µM.
For `Cc1ccc(C(=O)/C=C/c2ccc(C(=O)O)cc2)o1`, the IC50 was greater than 100 µM.
For the compound `Cc1ccc(C(=O)/C=C/c2ccc(C(=O)NCCCCNc3ccnc4cc(Cl)ccc34)cc2)o1`, 39 µM corresponded to half-maximal inhibition (IC50).
In turn, `Cc1ccc(C(=O)/C=C/c2ccc(C(=O)NCCNc3ccnc4cc(Cl)ccc34)cc2)o1` returned an IC50 of 47.3 µM.
The same measure, in the same setting: then `Cc1ccc(C(=O)/C=C/c2ccc(C(=O)NCCCCCCNc3ccnc4cc(Cl)ccc34)cc2)o1`, with 19.5 µM.
Compound `Cc1ccc(C(=O)/C=C/c2ccc(C(=O)NCCOCCOCCNc3ccnc4cc(Cl)ccc34)cc2)o1` showed an IC50 of 10.2 µM.
For `Cc1ccc(C(=O)/C=C/c2ccc(C(=O)N3CCN(c4ccnc5cc(Cl)ccc45)CC3)cc2)o1`, the IC50 came out at 17.3 µM. Compared with the last compound, the IC50 is about 1.7-fold higher.

For another series, the system named is Plasmodium falciparum. Description: Resistance index, ratio of IC50 for Plasmodium falciparum W2 to IC50 for Plasmodium falciparum 3D7. It is filed as functional.
Conditions: not given
Summed up: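 P. falciparum 3D7 and W2 cultures were exposed to test samples prepared in parasite culture medium. Survival was read by a pLDH colorimetric assay using APAD as cofactor, with formazan absorbance at 620 nm and percentage survival set against drug-free wells. IC50 for each strain came from fitted sigmoidal dose-response curves, and the ratio is IC50 W2 / IC50 3D7.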
With `Cc1ccc(C(=O)/C=C/c2ccc(C(=O)NC(C)CNc3ccnc4cc(Cl)ccc34)cc2)o1` (centres undefined), the “Ratio IC50” value was 1.4.
As for `Cc1ccc(C(=O)/C=C/c2ccc(C(=O)NCCCN(C)CCCNc3ccnc4cc(Cl)ccc34)cc2)o1`, the “Ratio IC50” value was determined as 2.4.
The same measure, in the same setting: the value for `Cc1ccc(C(=O)/C=C/c2ccc(C(=O)NCCCNc3ccnc4cc(Cl)ccc34)cc2)o1` was 3.4; that for `Cc1ccc(C(=O)/C=C/c2ccc(C(=O)N(C)CCCNc3ccnc4cc(Cl)ccc34)cc2)o1` was 1.2.
On the same count and under the same terms, the value for `Cc1ccc(C(=O)/C=C/c2ccc(C(=O)O)cc2)o1` was 0.8; that for `Cc1ccc(C(=O)/C=C/c2ccc(C(=O)NCCCCNc3ccnc4cc(Cl)ccc34)cc2)o1` was 2.1; that for `Cc1ccc(C(=O)/C=C/c2ccc(C(=O)NCCNc3ccnc4cc(Cl)ccc34)cc2)o1` was 16.7.
On to `Cc1ccc(C(=O)/C=C/c2ccc(C(=O)NCCCCCCNc3ccnc4cc(Cl)ccc34)cc2)o1`, for which the “Ratio IC50” value is on record as 1.5.
Regarding `Cc1ccc(C(=O)/C=C/c2ccc(C(=O)NCCOCCOCCNc3ccnc4cc(Cl)ccc34)cc2)o1`, the “Ratio IC50” value is on record as 1.1.
For the compound `Cc1ccc(C(=O)/C=C/c2ccc(C(=O)N3CCN(c4ccnc5cc(Cl)ccc45)CC3)cc2)o1`, the “Ratio IC50” value came out at 2.3.

Test system in the next series: not listed separately
Description: Selectivity index, ratio of IC50 for human WI38 cells to IC50 for Plasmodium falciparum 3D7. It is filed as toxicity, cell-based, WI-38. Particulars: read-out: Ratio IC50. Summed up:
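Selectivity index calculated as IC50 on WI-38 fibroblasts (48 h SRB) divided by IC50 on P. falciparum 3D7 (pLDH assay).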
On to `Cc1ccc(C(=O)/C=C/c2ccc(C(=O)NC(C)CNc3ccnc4cc(Cl)ccc34)cc2)o1` (centres undefined), for which the selectivity ratio was 126.
The same measure, in the same setting: the value for `Cc1ccc(C(=O)/C=C/c2ccc(C(=O)NCCCN(C)CCCNc3ccnc4cc(Cl)ccc34)cc2)o1` was 58; that for `Cc1ccc(C(=O)/C=C/c2ccc(C(=O)NCCCNc3ccnc4cc(Cl)ccc34)cc2)o1` was 1120; that for `Cc1ccc(C(=O)/C=C/c2ccc(C(=O)N(C)CCCNc3ccnc4cc(Cl)ccc34)cc2)o1` was 50.
Regarding `Cc1ccc(C(=O)/C=C/c2ccc(C(=O)NCCCCNc3ccnc4cc(Cl)ccc34)cc2)o1`, the selectivity ratio worked out at 819.
Turning to `Cc1ccc(C(=O)/C=C/c2ccc(C(=O)NCCNc3ccnc4cc(Cl)ccc34)cc2)o1`, the selectivity ratio was 446.
For `Cc1ccc(C(=O)/C=C/c2ccc(C(=O)NCCCCCCNc3ccnc4cc(Cl)ccc34)cc2)o1`, the selectivity ratio came to 435.
The same measure, in the same setting: the value for `Cc1ccc(C(=O)/C=C/c2ccc(C(=O)NCCOCCOCCNc3ccnc4cc(Cl)ccc34)cc2)o1` was 40.
`Cc1ccc(C(=O)/C=C/c2ccc(C(=O)N3CCN(c4ccnc5cc(Cl)ccc45)CC3)cc2)o1`: the selectivity ratio came out at 32.

For a further series, the system named is Plasmodium falciparum. Description: Antimalarial activity against Plasmodium falciparum 3D7 after 48 hrs by LDH colorimetric assay. In kind it is functional, organism-based. Particulars: 3D7, 48 h. Summed up:
as §1
As for `Cc1ccc(C(=O)/C=C/c2ccc(C(=O)NC(C)CNc3ccnc4cc(Cl)ccc34)cc2)o1` (centres undefined), the IC50 worked out at 0.08 µM.
On to `Cc1ccc(C(=O)/C=C/c2ccc(C(=O)NCCCN(C)CCCNc3ccnc4cc(Cl)ccc34)cc2)o1`, for which it took 0.09 µM to reach half-maximal inhibition (IC50).
Turning to `Cc1ccc(C(=O)/C=C/c2ccc(C(=O)NCCCNc3ccnc4cc(Cl)ccc34)cc2)o1`, the IC50 was found to be 0.07 µM. The IC50 values of the last two compounds are within 1.5-fold of each other.
Consider `Cc1ccc(C(=O)/C=C/c2ccc(C(=O)N(C)CCCNc3ccnc4cc(Cl)ccc34)cc2)o1`, for which the midpoint of inhibition, the IC50, lay at 0.37 µM.
`Cc1ccc(C(=O)/C=C/c2ccc(C(=O)O)cc2)o1`: the midpoint of inhibition, the IC50, lay at 18.4 µM. This IC50 lies about 50-fold higher than the previous one.
Same read-out and setting: then `Cc1ccc(C(=O)/C=C/c2ccc(C(=O)NCCCCNc3ccnc4cc(Cl)ccc34)cc2)o1`, with 0.05 µM; and `CCCCNC(=O)c1ccc(/C=C/C(=O)c2ccc(C)o2)cc1`, with 10 µM; and `Cc1ccc(C(=O)/C=C/c2ccc(C(=O)NCCNc3ccnc4cc(Cl)ccc34)cc2)o1`, with 0.11 µM.
Regarding `Cc1ccc(C(=O)/C=C/c2ccc(C(=O)NCCCCCCNc3ccnc4cc(Cl)ccc34)cc2)o1`, the IC50 came to 0.05 µM.
With `Cc1ccc(C(=O)/C=C/c2ccc(C(=O)N3CCOCC3)cc2)o1`, the IC50 is greater than 30 µM.
The compound `Cc1ccc(C(=O)/C=C/c2ccc(C(N)=O)cc2)o1` came in with an IC50 of 10 µM.
`Cc1ccc(C(=O)/C=C/c2ccc(C(=O)NCCOCCOCCNc3ccnc4cc(Cl)ccc34)cc2)o1` showed an IC50 of 0.26 µM. This IC50 lies about 38-fold lower than the previous one.
The same measure, in the same setting: the value for `Cc1ccc(C(=O)/C=C/c2ccc(C(=O)N3CCN(c4ccnc5cc(Cl)ccc45)CC3)cc2)o1` was 0.54 µM.
